Assay results as given in publication PMC8360185 (Chembiochem, 2021).

Tested on: FKBP12-NLuc or FKBP51-NLuc
Format: cell-based, human
Conditions: 1 µM Elacridar, 20 nM tracer 2b or 200 nM tracer 2c
Outline: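 HEK293T cells expressing C-terminal FKBP-NanoLuc fusions were resuspended in Opti-MEM at 4.6×105 (transient) or 1.81×10^6 cells/mL (stable). Tracer was added from an eightfold stock, and test compound in DMSO was 1:2 serially diluted. Plates were incubated 2 h at 37 °C, then 15 min at RT. NanoGlo substrate (1:664) and extracellular NanoLuc inhibitor (1:2000) were added, with donor read at 450 nm and acceptor at 660 nm after 3 min.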

SMILES | effect of Elacridar on NanoBRET activity
C=CC[C@@H]1/C=C(\C)C[C@H](C)C[C@H](OC)[C@H]2O[C@@](O)(C(=O)C(=O)N3CCCC[C@H]3C(=O)O[C@H](/C(C)=C/[C@@H]3CC[C@@H](O)[C@H](OC)C3)[C@H](C)[C@@H](O)CC1=O)[C@H](C)C[C@@H]2OC [FK506] | did not affect
COc1ccc(CC[C@@H](OC(=O)[C@@H]2CCCCN2C(=O)[C@H](c2cc(OC)c(OC)c(OC)c2)C2CCCCC2)c2cccc(OCCN3CCOCC3)c2)cc1OC [SAFit2] | did not affect
